# Screening results: PubChem BioAssay, several laboratories
# Compounds with a hit are over-represented: about 2.1% of the library has one in this group of screens.
# Runt-SMMHC FRET – blocks binding of human RUNX1 Runt domain to CBFb-SMMHC. Q01196+Q13951. Cerulean-Runt/Venus-CBFb-SMMHC FRET ratio 530/480, 1 h. inhibition, % at 20 µM. 220,000 compounds, 0.74% hits. AID 1434;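 active = mean inhibition across duplicate retests at 20 µM reaching about 50%, limit read from the data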;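 note: inhibitors lower the FRET ratio by blocking Runt binding to CBFb-SMMHC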
# Hck-Nef inh – human Hck-Nef kinase inhibition | P08631 | Recombinant Hck-YEEI plus Nef, Z-Lyte FRET kinase assay | inhibition, % at 20 µM | 220,000 compounds, 0.68% hits;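 active = Hck-Nef kinase inhibition above about 50%, limit read from the data; inactive = inhibition below that limit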
# Target sequence (P08631 whole entry, looked up): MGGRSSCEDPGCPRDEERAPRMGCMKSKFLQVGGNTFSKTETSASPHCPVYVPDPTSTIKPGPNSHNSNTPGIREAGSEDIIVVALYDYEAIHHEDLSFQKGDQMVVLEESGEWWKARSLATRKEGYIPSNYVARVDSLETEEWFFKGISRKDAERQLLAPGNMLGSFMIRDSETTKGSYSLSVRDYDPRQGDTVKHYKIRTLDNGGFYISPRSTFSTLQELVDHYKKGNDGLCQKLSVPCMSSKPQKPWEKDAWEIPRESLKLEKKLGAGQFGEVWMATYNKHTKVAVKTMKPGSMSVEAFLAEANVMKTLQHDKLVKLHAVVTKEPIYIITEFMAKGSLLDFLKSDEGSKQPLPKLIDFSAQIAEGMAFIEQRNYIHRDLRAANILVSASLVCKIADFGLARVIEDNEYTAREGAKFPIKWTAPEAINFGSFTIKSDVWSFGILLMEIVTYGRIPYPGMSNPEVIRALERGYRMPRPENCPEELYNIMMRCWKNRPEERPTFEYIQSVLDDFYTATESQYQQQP
# Pemphigus Ab inh – inhibitors of pemphigus antibody binding to human desmoglein-3 | P32926 | binding (percent of control), % at 10 µM | DSG3-coupled beads, scFv-anti-DSG3-GFP binding, flow cytometry; stronger effect = lower value | 310,000 compounds, 0.48% hits | AID 588358;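 active = binding more than 3 SD below its plate's average and above zero; inconclusive = below that plate limit but binding exactly zero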
# RanGTP-Imp inh – disruptors of Ran-importin-beta complex formation – biochemical, FRET, CFP-Ran, YFP-importin-beta, homogeneous, primary screen; cell-free CFP-Ran/YFP-importin-beta FRET ratio; inhibition, % (concentration not given with the values); 300,000 compounds, 1.1% hits; AID 2216;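 active = more than half of the replicate wells show a fall in the fluorescence ratio signal beyond about 16%, limit read from the data, passing the limit was not always enough; inconclusive = exactly half of the replicate wells pass the set limit; inactive = fewer than half of replicates pass the limit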
# pCIP destab – compounds decreasing mouse p/CIP protein stability | 290,000 compounds, 0.01% hits | Q05BA5 | decrease of EGFP signal, % at 10 µM | AID 1984 | F442A p/CIP-EGFP cells, EGFP fluorescence, 16 h;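 active = EGFP signal decrease of at least 30% at 10 µM or well 3 SD below plate mean, unless failing retest; inactive = the rest, including hits failing retest or dose response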
# Runt-CBFb FRET – inhibitors of human RUNX1 Runt domain binding to CBFb. Q01196+Q13951. Cerulean-Runt/Venus-CBFb FRET ratio 530/480, 1 h. inhibition, % at 20 µM. 220,000 compounds, 0.46% hits. AID 1496;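 active = inhibition over about 50% at 20 µM in the single-dose screen, limit read from the data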
#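 Assay system: Cerulean-Runt domain fusion protein, energy donor; Signal: fluorescence energy transfer, 422 nm excitation, 530/480 nm emission; Timing: 1 h compound exposure, room temperature; Control set: unlabeled CBFb; Medium: Tris buffer pH 7.5 with salts and BSA; Compound: single test concentration of 20 µM, 1% DMSO final; Probe or stimulus: Venus-CBFb 100 nM.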
# Hits are given with their value; – = inactive; ? = inconclusive; · = no result given.
SMILES,Runt-SMMHC FRET,Hck-Nef inh,Pemphigus Ab inh,RanGTP-Imp inh,pCIP destab,Runt-CBFb FRET
Cc1nnc2sc(-c3ccc(NC(=O)c4cccnc4)cc3)nn12,·,–,·,·,·,·
Nc1nnn(CC(=O)N/N=C/c2cccc(Cl)c2)n1,–,–,77,?,–,–
COc1ccc2[nH]c3c(c2c1)CCN1C(=O)C(CC(=O)NCc2cccc(C(F)(F)F)c2)C[C@H](C(=O)N2CCCCC2)[C@@]31C (some centres not stated),·,·,78.6,·,·,·
CC(=O)N(c1ccc(C)cc1)c1nc(C)cc(C)c1C#N,–,–,–,–,–,–
COc1ccc(C(=O)/C(=C/O)N=Nc2ccc(F)cc2)cc1,–,–,-4.7,–,–,–
Cc1csc(SCC(=O)O)n1,–,–,–,–,–,114.2
O=C(Cn1c(O)c(N=NC(=O)c2ccncc2)c2ccccc21)Nc1ccccc1,–,–,·,–,–,–
Cc1cnc(C(=O)NC2CC(C)(C)Cc3c2cnn3-c2cccc(F)c2)cn1 (configuration not stated),·,·,–,–,–,·
C=CCn1c2ccccc2c(=O)c2cc(C#Cc3ccccn3)ccc21,·,·,–,·,·,·
CCOc1ccc(/C=C2/SC(=S)N(C(C(=O)O)c3ccccc3)C2=O)cc1OCC (configuration not stated),–,62,–,·,–,–
Cc1cccn2c(=O)c(/C=C(\C#N)C(=O)NCc3ccco3)c(N3CCOCC3)nc12,–,–,–,–,–,78
O=C(NCc1ccc2c(c1)OCO2)C(=O)NCC1OCCCN1S(=O)(=O)c1ccccc1 (configuration not stated),·,·,–,·,·,·
O=C(COc1ccccc1)NCc1nnc2c3ccccc3c(-c3ccccc3)nn12,–,–,–,–,–,–
COc1ccc(-c2ccc3c(c2)C2CC3CCN2S(=O)(=O)c2ccccc2C)cc1 (configuration not stated),·,·,–,·,·,·
CS(=O)(=O)N1CCN(c2ccc([N+](=O)[O-])c(NCc3ccc(Cl)cc3)c2)CC1,–,98.1,–,–,–,–
Cc1cc(/C=C2\SC(=S)NC2=O)c(C)n1-c1cccc(O)c1,–,65,–,20,–,–
COc1ccc(C(=O)Nc2ccc3[nH]ccc3c2)cc1OC,·,·,85,–,·,·
Cc1ccc(S(=O)(=O)Nc2ccc(O)c(S(=O)(=O)c3ccc(C)cc3)c2)cc1,·,·,–,–,–,·
CCCCNC(=O)/C=C1\Sc2ccccc2NC1=O,–,–,–,31.8,–,–
COc1cc2ncnc(NCCc3ccccc3)c2cc1OC,–,59,–,–,–,–
c1ccc(CCCNCCCn2cnc3c(OCc4ccccc4)ncnc32)cc1,·,·,–,·,·,·
CC(C)(C)C(=O)Nc1sc2c(c1C#N)CCCCC2,–,–,–,–,–,–
COCCn1c(N)c(S(=O)(=O)c2cccs2)c2nc3ccccc3nc21,–,–,–,–,–,–
COc1ccc(-c2nc3ccccc3[nH]2)cc1,–,–,–,–,–,–
COCCn1c(=N)c(C(=O)NCc2ccco2)cc2c(=O)n3cc(C)ccc3nc21,·,86,–,–,–,·
SMILES,Runt-SMMHC FRET,Hck-Nef inh,Pemphigus Ab inh,RanGTP-Imp inh,pCIP destab,Runt-CBFb FRET
Cc1cc(=O)n(CCc2ccccc2)c(O)c1C#N,–,–,–,–,–,–
CC(C)(C)NC(=O)CSc1nnc(C2CC2)n1-c1ccccc1,–,–,–,52,–,–
CCCC(=O)Nc1ccc(Cl)c(NC(=O)c2cccnc2)c1,–,–,–,–,–,–
CCOC(=O)NC(=O)c1cn(Nc2ccccc2)c(=O)[nH]c1=O,–,–,–,–,–,–
Cc1c(C#N)c(=O)oc2ccc3ccccc3c12,97,–,·,–,–,71
COc1cccc(C2=Nc3cccc4cccc(c34)N2)c1,–,–,–,–,–,–
CCC(=O)Nc1nc(C)c(-c2csc(Nc3ccc(C(=O)O)cc3)n2)s1,·,·,–,–,–,·
O=C(CNC(=O)c1cc(Cl)cc([N+](=O)[O-])c1)NC1CC1,·,·,–,·,·,·
O=C(NC(=O)c1cc([N+](=O)[O-])ccc1Cl)C1=C(N2CCCC2)COC1=O,·,·,–,·,·,·
C=C(C)Cc1c(C)c(C#N)c2[nH]c3ccccc3n2c1=O,·,·,–,41.9,–,·
O=C(CSC1CS(=O)(=O)c2cc([N+](=O)[O-])ccc21)NNC(=O)c1ccccc1 (configuration not stated),–,–,–,18,–,–
Cc1c(Cl)cccc1NC(=S)N1CCN(c2ccc([N+](=O)[O-])cn2)CC1,–,–,90,–,–,–
Cc1ccc(C(=O)N2CCCN(c3nc4cc5c(cc4cc3C#N)OCO5)CC2)cc1,·,·,·,113.0,–,·
Cc1cccn2c(=O)c(/C=C(\C#N)C(=O)NCc3ccccc3)c(N3CCC(C(N)=O)CC3)nc12,89,–,–,–,–,148
CN(C)S(=O)(=O)c1ccc(C(=O)NCC(C)(C)CN=C2NS(=O)(=O)c3ccccc32)cc1,·,·,·,–,–,·
COc1ccc(CCn2c(=N)c(S(=O)(=O)c3ccc(C)cc3)cc3c(=O)n4ccccc4nc32)cc1,·,·,–,–,–,·
CSCC(C)N1CCC(n2nccc2NC(=O)c2ccc3c(c2)OCO3)CC1 (configuration not stated),·,·,–,–,–,·
CCOC(=O)c1c(N)n(CC(C)NC(=O)C2CC2)c2nc3ccccc3nc12 (configuration not stated),162.7,–,·,·,–,73.8
Cc1ccc(NC2=CC(=O)CC(C)(C)C2)cc1C,–,–,–,–,–,–
COCCNC(=O)/C(C#N)=C/c1c(N2CCN(c3cccc(Cl)c3)CC2)nc2c(C)cccn2c1=O,·,·,–,–,–,·
CSc1ccc(CCNC(=O)C2CCCN(S(=O)(=O)N3CCOCC3)C2)cc1 (configuration not stated),·,·,77,?,–,·
CC(C)n1nc(C(=O)Nc2nc3ccccc3[nH]2)c2ccccc2c1=O,–,–,–,–,–,103
Cn1cc(Br)c(C(=O)Nc2sc3c(c2C(N)=O)CCC3)n1,–,–,–,–,–,–
N#CCn1c2ccccc2c2nc3ccccc3nc21,–,–,–,–,–,–
Cc1nnc(SCc2cc(=O)oc3cc(O)ccc23)n1Cc1ccccc1,127.4,–,–,–,–,84.7
CCOC(=O)c1c(NC(=O)C2COc3ccccc3O2)sc2c1CCN(Cc1ccccc1)C2 (configuration not stated),–,–,–,90,–,–
